This note sets out measurements from ChEMBL document CHEMBL1150216, “Flavonol glycosides and steroidal saponins from the leaves of Cestrum nocturnum and their cytotoxicity” (J Nat Prod, 2001).

Converted amounts (≈) assume the structure as drawn.

One data set concerns HSC-2. Kind of data set: Cytotoxicity against human HSC2 cells after 24 by MTT assay. The note with it: read-out: LD50 (the source's name). The data set is classed as functional. For orientation: Formazan colour is commonly taken as a measure of viable cells.
The nature of data set [1]: Cytotoxicity against human HGF cells after 24 by MTT assay. The format is cell-based. The note with it: read-out: LD50 (the source's name). The procedure, abridged:
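Primary human gingival fibroblasts from a healthy person's gingival biopsy, explant-cultured in α-MEM with 30% FBS and antibiotics, used at passages 5–7. Cells were seeded at 6×10^3 into 96-well plates for 24 h, PBS-washed, and exposed to compound for 24 h. Viability was read by MTT (0.2 mg/mL, 4 h), DMSO lysis and A540, giving LD50 in µg/mL.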

As to `C[C@@H]1CC[C@@]2(OC1)O[C@H]1C[C@H]3[C@@H]4CC=C5C[C@@H](O[C@@H]6O[C@H](CO)[C@H](O[C@@H]7O[C@H](CO)[C@@H](O)[C@H](O[C@@H]8OC[C@@H](O)[C@H](O)[C@H]8O)[C@H]7O[C@@H]7O[C@H](CO)[C@@H](O)[C@H](O)[C@H]7O)[C@H](O)[C@H]6O)[C@H](O)C[C@]5(C)[C@H]4CC[C@]3(C)[C@H]1[C@@H]2C`, the results for the CC50 (in the data set with HSC-2; in data set [1]) were 12 µg/mL (≈ 11.4 µM) and 37 µg/mL (≈ 35.3 µM), respectively.
In the case of `C[C@@H]1CC[C@@]2(OC1)O[C@H]1C[C@H]3[C@@H]4CC=C5C[C@@H](O[C@@H]6O[C@H](CO)[C@H](O[C@@H]7O[C@H](CO)[C@@H](O)[C@H](O[C@@H]8OC[C@@H](O)[C@H](O)[C@H]8O)[C@H]7O[C@@H]7O[C@H](CO)[C@@H](O)[C@H](O[C@@H]8O[C@H](CO)[C@@H](O)[C@H](O)[C@H]8O)[C@H]7O)[C@H](O)[C@H]6O)[C@H](O)C[C@]5(C)[C@H]4CC[C@]3(C)[C@H]1[C@@H]2C`, the figures for the CC50 (with HSC-2; in data set [1]) were 2.7 µg/mL (≈ 2.23 µM) and 31 µg/mL (≈ 25.6 µM), respectively.
Consider `C[C@@H]1CC[C@@]2(OC1)O[C@H]1C[C@H]3[C@@H]4CC=C5C[C@@H](O[C@@H]6O[C@H](CO)[C@@H](O[C@@H]7O[C@@H](C)[C@H](O[C@@H]8O[C@@H](C)[C@H](O)[C@@H](O)[C@H]8O)[C@@H](O)[C@H]7O)[C@H](O)[C@H]6O[C@@H]6O[C@@H](C)[C@H](O)[C@@H](O)[C@H]6O)[C@H](O)C[C@]5(C)[C@H]4CC[C@]3(C)[C@H]1[C@@H]2C`, for which the CC50 was 5.5 µg/mL (≈ 5.33 µM) in the data set with HSC-2 and 9.1 µg/mL (≈ 8.82 µM) in data set [1].
In the same order, the values of `C[C@@H]1CC[C@@]2(OC1)O[C@H]1C[C@H]3[C@@H]4CC=C5C[C@@H](O[C@@H]6O[C@H](CO)[C@H](O[C@@H]7O[C@H](CO)[C@@H](O)[C@H](O[C@@H]8OC[C@@H](O)[C@H](O)[C@H]8O)[C@H]7O[C@@H]7O[C@H](CO)[C@@H](O)[C@H](O)[C@H]7O)[C@H](O)[C@H]6O)[C@H](O)C[C@]5(C)[C@H]4CC[C@]3(C)[C@@]1(O)[C@@H]2C` are 13 µg/mL (≈ 12.2 µM) and 58 µg/mL (≈ 54.5 µM).
Take `C[C@@H]1CC[C@@]2(OC1)O[C@H]1[C@@H](O)[C@H]3[C@@H]4CC=C5C[C@@H](O[C@@H]6O[C@H](CO)[C@H](O[C@@H]7O[C@H](CO)[C@@H](O)[C@H](O[C@@H]8OC[C@@H](O)[C@H](O)[C@H]8O)[C@H]7O[C@@H]7O[C@H](CO)[C@@H](O)[C@H](O[C@@H]8O[C@H](CO)[C@@H](O)[C@H](O)[C@H]8O)[C@H]7O)[C@H](O)[C@H]6O)[C@H](O)C[C@]5(C)[C@H]4CC[C@]3(C)[C@H]1[C@@H]2C`: the figures for the CC50 (with HSC-2; in data set [1]) were 4.4 µg/mL (≈ 3.59 µM) and 22 µg/mL (≈ 17.9 µM), respectively.
For the molecule `C[C@@H]1CC[C@@]2(OC1)O[C@H]1C[C@H]3[C@@H]4CC=C5C[C@@H](O[C@@H]6O[C@H](CO)[C@H](O[C@@H]7O[C@H](CO)[C@@H](O)[C@H](O[C@@H]8OC[C@@H](O)[C@H](O)[C@H]8O)[C@H]7O[C@@H]7O[C@H](CO)[C@@H](O)[C@H](O[C@@H]8O[C@H](CO)[C@@H](O)[C@H](O)[C@H]8O)[C@H]7O)[C@H](O)[C@H]6O)[C@H](O)C[C@]5(C)[C@H]4CC[C@]3(C)[C@@]1(O)[C@@H]2C`, the CC50 is 5.5 µg/mL (≈ 4.48 µM) with HSC-2 and 34 µg/mL (≈ 27.7 µM) in data set [1].
Take `C[C@@H]1O[C@@H](OC[C@H]2O[C@@H](Oc3c(-c4ccc(O)cc4)oc4cc(O)cc(O)c4c3=O)[C@H](O[C@@H]3OC[C@@H](O)[C@H](O)[C@H]3O)[C@@H](O)[C@@H]2O)[C@H](O)[C@H](O)[C@H]1O` [CAMELLIASIDE B]: the CC50 (with HSC-2; in data set [1]) was > 400 µg/mL each time.
`C[C@@H]1CC[C@@]2(OC1)O[C@H]1C[C@H]3[C@@H]4CC=C5C[C@@H](O[C@@H]6O[C@H](CO)[C@@H](O[C@@H]7O[C@@H](C)[C@H](O[C@@H]8O[C@@H](C)[C@H](O)[C@@H](O)[C@H]8O)[C@@H](O)[C@H]7O)[C@H](O)[C@H]6O[C@@H]6O[C@@H](C)[C@H](O)[C@@H](O)[C@H]6O)CC[C@]5(C)[C@H]4CC[C@]3(C)[C@H]1[C@@H]2C` [PENNOGENIN RAHAMNOSYL CHACOTRIOSIDE]: the results for the CC50 (with HSC-2; in data set [1]) were 2 µg/mL (≈ 1.97 µM) and 2.8 µg/mL (≈ 2.76 µM), respectively.
